From ChEMBL document CHEMBL4118238, “Facilely accessible quinoline derivatives as potent antibacterial agents” (Bioorg Med Chem, 2018)
Converted amounts (≈) assume the structure as drawn. The source made the active and inactive calls. The calls are words filed in the database; no cut-off is given here.

Key:
Clostridioides difficile [1] = assay: Antibacterial activity against Clostridium difficile UK6 by CLSI M11-A7 protocol based method; format: functional
Outline: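 C. difficile UK6 MICs followed CLSI media and methods for anaerobe susceptibility testing. MIC was taken as the lowest concentration giving complete growth inhibition. DMSO stocks were used, with final DMSO below 0.5%. Runs were repeated at least three times, in duplicate each time.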

HepG2 = assay: Cytotoxicity against human HepG2 cells assessed as reduction in cell viability after 24 hrs by MTT assay; format: cell-based; conditions: HepG2, 24 h
Outline: (§1)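 Cells were grown in DMEM with 10% FBS and 1% penicillin/streptomycin at 37°C, 5% CO2, then seeded at 10^4 cells/well overnight. They were exposed to 128 to 0.125 µg/ml compound, or 1% DMSO control, for 24 h at 37°C. MTT was added for 4 h, formazan dissolved in DMSO for 15 min, and A540 read. IC50 was relative to control-treated cells, in three replicates.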

Staphylococcus aureus = assay: Antibacterial activity against methicillin-resistant Staphylococcus aureus ATCC 33591 by CLSI M11-A7 protocol based method; format: functional
Outline: (§2)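 Broth MIC by a previously described standard protocol; MIC is the lowest concentration giving complete growth inhibition. Compounds were dosed from DMSO stocks with final DMSO below 0.5%. Each experiment was repeated at least three times in duplicate.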

Clostridioides difficile [2] = assay: Antibacterial activity against Clostridium difficile UK6 infected in C57BL/6 mouse assessed as decrease in diarrhea at 50 mg/kg, po bid via gavage for 5 days starting from 4 hrs post challenge measured after 2 days relative to control; format: functional; set-up: scale not given: the % may be the effect or the level left
Outline: (§3)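 Female 6-week C57BL/6 mice (n=10 per group) were antibiotic-pretreated, given clindamycin, then gavaged with 10^6 CFU UK6 spores. Compound was given at 50 mg/kg by gavage at 4 h post-challenge, then twice daily for five days. Mice were checked daily for five days. Percent diarrhea is mice with diarrhea divided by mice in the group, compared by Pearson chi-square.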

Clostridioides difficile [3] = assay: Antibacterial activity against Clostridium difficile UK6 infected in C57BL/6 mouse assessed as decrease in bacterial count in feces at 50 mg/kg, po bid via gavage for 5 days starting from 4 hrs post challenge measured after 5 days by serial dilution method relative to control; format: functional
Outline: (§4)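 Female 6-week C57BL/6 mice (n=10 per group) got an antibiotic cocktail in drinking water for 5 days and autoclaved water for 2 days. Clindamycin 10 mg/kg ip followed one day before gavage of 10^6 CFU UK6 spores. Dosing was 50 mg/kg by gavage at 4 h, then twice daily for five days. Feces from days 1, 3 and 5 were ethanol-shocked, serially diluted and plated anaerobically 48 h. Counts are CFU/g, triplicate plates.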

Clostridioides difficile [4] = assay: Antibacterial activity against Clostridium difficile UK6 infected in C57BL/6 mouse assessed as decrease in diarrhea at 50 mg/kg, po bid via gavage for 5 days starting from 4 hrs post challenge measured daily during compound dosing; format: functional, organism-based; outline: as §3
Clostridioides difficile [5] = assay: Antibacterial activity against Clostridium difficile UK6 infected in C57BL/6 mouse assessed as decrease in bacterial count in feces at 50 mg/kg, po bid via gavage for 5 days starting from 4 hrs post challenge by serial dilution method relative to control; format: functional; set-up: scale not given: the % may be the effect or the level left; outline: as §4
Enterococcus faecalis = assay: Antibacterial activity against vancomycin resistant Enterococcus faecalis ATCC 700802 by CLSI M11-A7 protocol based method; format: functional; outline: as §2
[6] = test system: Staphylococcus epidermidis; assay: Antibacterial activity against methicillin resistant Staphylococcus epidermidis RP62A by CLSI M11-A7 protocol based method; format: functional; outline: as §2
Mus musculus [7] = assay: Toxicity in C57BL/6 mouse assessed as diarrhea at 50 mg/kg, po bid via gavage for 5 days starting from 4 hrs post challenge measured; format: organism-based; conditions: in vivo
Outline: (§5)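 Uninfected female 6-week C57BL/6 mice (n=5) received 50 mg/kg by gavage on the infected group's schedule: at 4 h, then twice daily for five days. They were monitored daily for five days for weight change, survival, diarrhea and other disease signs.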

[8] = Selectivity index, ratio of IC50 for human HepG2 cells to MIC for Clostridium difficile UK6; format: toxicity; conditions: read-out: Selectivity Index
HEK-293T = assay: Cytotoxicity against HEK293T cells assessed as reduction in cell viability after 24 hrs by MTT assay; format: cell-based; conditions: Homo sapiens; outline: as §1
Mus musculus [9] = assay: Toxicity in C57BL/6 mouse assessed as development of Clostridium difficile infection symptoms at 50 mg/kg, po bid via gavage for 5 days starting from 4 hrs post challenge measured; format: organism-based; conditions: in vivo; outline: as §5
[10] = Selectivity index, ratio of IC50 for HEK293 cells to MIC for Clostridium difficile UK6; format: toxicity; conditions: human, read-out: Selectivity Index
Clostridioides difficile [11] = assay: Antibacterial activity against Clostridium difficile UK6 infected in C57BL/6 mouse assessed as increase in mouse survival at 50 mg/kg, po bid via gavage for 5 days starting from 4 hrs post challenge measured from day 3 to 5 during compound dosing relative to control; format: functional
Outline: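 Female C57BL/6 mice (6 weeks) received a six-antibiotic cocktail in drinking water for 5 days, then autoclaved water for 2 days and clindamycin 10 mg/kg ip on day −1. On day 0 they were challenged by gavage with 10^6 CFU UK6 spores. Compound was given by gavage at 50 mg/kg 4 h post-challenge, then twice daily from day 1 for five days. Survival was monitored daily versus an untreated infected group (n=10 per group).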

SMILES: COc1cc2nccc(Nc3ccc(F)c(Cl)c3)c2cc1OCc1ccc(C(C)C)cc1
- MIC (Clostridioides difficile [1]): 1 µg/mL (≈ 2.22 µM)
- IC50 (HepG2): 148 µM
- MIC (Staphylococcus aureus): 1.5 µg/mL (≈ 3.33 µM)
- Activity (Clostridioides difficile [2]): 32%
- fold change (FC) (Clostridioides difficile [3]): 14
- Activity (Clostridioides difficile [4]): Active
- Activity (Clostridioides difficile [5]): >80%
- MIC (Enterococcus faecalis): 3 µg/mL (≈ 6.65 µM)
- MIC [6]: 6 µg/mL (≈ 13.3 µM)
- Activity (Mus musculus [7]): Non-Toxic
- selectivity ratio [8]: > 60
- IC50 (HEK-293T): 146 µM
- Activity (Mus musculus [9]): Non-Toxic
- selectivity ratio [10]: > 60
- Activity (Clostridioides difficile [11]): 20%

SMILES: COc1cc2nccc(Nc3ccc(C)cc3)c2cc1OCc1ccc(C)cc1
- MIC (Clostridioides difficile [1]): > 16 µg/mL
- MIC (Staphylococcus aureus): 12 µg/mL (≈ 31.2 µM)

SMILES: COc1cc2nccc(Nc3ccc(C)cc3)c2cc1OCc1ccc(C(F)(F)F)cc1
- MIC (Clostridioides difficile [1]): 4 µg/mL (≈ 9.12 µM)
- MIC (Staphylococcus aureus): 3 µg/mL (≈ 6.84 µM)
- MIC (Enterococcus faecalis): 3 µg/mL (≈ 6.84 µM)
- MIC [6]: 3 µg/mL (≈ 6.84 µM)

SMILES: COc1cc2nccc(Nc3ccc(C(F)(F)F)cc3)c2cc1OCc1ccc(C(F)(F)F)cc1
- MIC (Clostridioides difficile [1]): 2 µg/mL (≈ 4.06 µM)
- IC50 (HepG2): 70.7 µM
- MIC (Staphylococcus aureus): 0.75 µg/mL (≈ 1.52 µM)
- MIC (Enterococcus faecalis): 0.75 µg/mL (≈ 1.52 µM)
- MIC [6]: 3 µg/mL (≈ 6.09 µM)
- selectivity ratio [8]: 15
- IC50 (HEK-293T): 58.1 µM
- selectivity ratio [10]: 15

SMILES: COc1cc2nccc(Nc3cccc(C(F)(F)F)c3)c2cc1OCc1ccc(C(F)(F)F)cc1
- MIC (Clostridioides difficile [1]): 4 µg/mL (≈ 8.12 µM)
- MIC (Staphylococcus aureus): 3 µg/mL (≈ 6.09 µM)
- MIC (Enterococcus faecalis): 3 µg/mL (≈ 6.09 µM)
- MIC [6]: 6 µg/mL (≈ 12.2 µM)

SMILES: COc1cc2nccc(Nc3ccc(F)c(Cl)c3)c2cc1OCCOc1ccccc1
- MIC (Clostridioides difficile [1]): 4 µg/mL (≈ 9.11 µM)
- MIC (Staphylococcus aureus): 3 µg/mL (≈ 6.84 µM)
- MIC (Enterococcus faecalis): 3 µg/mL (≈ 6.84 µM)
- MIC [6]: 3 µg/mL (≈ 6.84 µM)

SMILES: CCCCCCCCCC(=O)N[C@@H](Cc1c[nH]c2ccccc12)C(=O)N[C@@H](CC(N)=O)C(=O)N[C@@H](CC(=O)O)C(=O)N[C@@H]1C(=O)NCC(=O)N[C@@H](CCCN)C(=O)N[C@@H](CC(=O)O)C(=O)N[C@H](C)C(=O)N[C@@H](CC(=O)O)C(=O)NCC(=O)N[C@H](CO)C(=O)N[C@@H]([C@H](C)CC(=O)O)C(=O)N[C@@H](CC(=O)c2ccccc2N)C(=O)O[C@@H]1C [DAPTOMYCIN]
- MIC (Staphylococcus aureus): 0.5 µg/mL (≈ 0.309 µM)
- MIC (Enterococcus faecalis): 1 µg/mL (≈ 0.617 µM)
- MIC [6]: 0.5 µg/mL (≈ 0.309 µM)

SMILES: COc1cc2nccc(Nc3ccc(F)c(Cl)c3)c2cc1OCc1ccc(C(F)(F)F)cc1
- MIC (Clostridioides difficile [1]): 4 µg/mL (≈ 8.39 µM)
- MIC (Staphylococcus aureus): 1.5 µg/mL (≈ 3.15 µM)
- MIC (Enterococcus faecalis): 1.5 µg/mL (≈ 3.15 µM)
- MIC [6]: 3 µg/mL (≈ 6.29 µM)

SMILES: CN[C@H](CC(C)C)C(=O)N[C@H]1C(=O)N[C@@H](CC(N)=O)C(=O)N[C@H]2C(=O)N[C@H]3C(=O)N[C@H](C(=O)N[C@H](C(=O)O)c4cc(O)cc(O)c4-c4cc3ccc4O)[C@H](O)c3ccc(c(Cl)c3)Oc3cc2cc(c3O[C@@H]2O[C@H](CO)[C@@H](O)[C@H](O)[C@H]2O[C@H]2C[C@](C)(N)[C@H](O)[C@H](C)O2)Oc2ccc(cc2Cl)[C@H]1O [VANCOMYCIN]
- MIC (Clostridioides difficile [1]): 0.5 µg/mL (≈ 0.345 µM)

SMILES: COc1cc2nccc(Nc3ccc(F)c(Cl)c3)c2cc1OCc1ccccc1C
- MIC (Clostridioides difficile [1]): 8 µg/mL (≈ 18.9 µM)
- MIC (Staphylococcus aureus): 1.5 µg/mL (≈ 3.55 µM)
- MIC (Enterococcus faecalis): 1.5 µg/mL (≈ 3.55 µM)
- MIC [6]: 3 µg/mL (≈ 7.09 µM)
